Key:
Mus musculus [1] = test: Dose required to inhibit 50% of arachidonic acid-induced inflammation after topical administration obtained from dose-response curves; type: functional
Mus musculus [2] = test: Effect on Arachidonic Acid-Induced Mouse Ear Inflammation expressed as percent inhibition of MPO at 50 mg/kg of oral administration; type: functional
Method in brief: (§1)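 Balb/c mice (20 g; N=6-10 vehicle, typically 5-6 per drug group) dosed intragastrically with compound in distilled water. Thirty minutes later, 1.0 mg arachidonic acid in 20 µL cold acetone applied to left ear. Ear thickness measured 1 h later. Left ears then harvested and MPO activity read spectrophotometrically (Bradley method). ED50 from multiple dose–response studies (4–5 doses) by linear regression.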

Mus musculus [3] = test: Effect on Arachidonic Acid-Induced Mouse Ear Inflammation expressed as percent inhibition of MPO at 500 ug/ear of topical administration
[4] = target: Leukotriene B4 receptor 1 (Homo sapiens, UniProt Q15722); test: Inhibition of [3H]LTB4 binding to human neutrophils
Sequence of Leukotriene B4 receptor 1 (Q15722 whole entry): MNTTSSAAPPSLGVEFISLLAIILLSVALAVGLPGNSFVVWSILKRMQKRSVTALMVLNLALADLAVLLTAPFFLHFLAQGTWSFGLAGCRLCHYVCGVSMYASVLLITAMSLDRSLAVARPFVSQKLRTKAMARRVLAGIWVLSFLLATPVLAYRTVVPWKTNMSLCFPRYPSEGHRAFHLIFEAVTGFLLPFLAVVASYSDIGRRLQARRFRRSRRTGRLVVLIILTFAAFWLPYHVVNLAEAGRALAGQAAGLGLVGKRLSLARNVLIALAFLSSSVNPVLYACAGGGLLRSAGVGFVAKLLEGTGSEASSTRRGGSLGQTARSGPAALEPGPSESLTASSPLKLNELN
Method in brief: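 Intact human PMNs (10^6; >90% neutrophils, >95% viable) incubated with 0.2 nM [3H]LTB4 for 20 min at 0 °C in Hanks balanced salt solution with 0.1% ovalbumin. Compound tested at 0.1 nM–10 µM; nonspecific binding defined with 1 µM unlabeled LTB4. Bound ligand separated by filtration and counted by scintillation. Duplicate curves of 5–8 concentrations, at least two assays.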

Mus musculus [5] = test: Dose required to inhibit 50% of arachidonic acid-induced inflammation after oral administration obtained from dose-response curves; type: functional; method in brief: as §1
Mus musculus [6] = test: Effect on Arachidonic Acid-Induced Mouse Ear Inflammation expressed as percent inhibition of MPO at 25 mg/kg of oral administration; type: functional; method in brief: as §1
Mus musculus [7] = test: Effect on Arachidonic Acid-Induced Mouse Ear Inflammation expressed as percent inhibition of MPO at 1000 ug/ear of topical administration; type: functional
[8] = target: T1, Polyunsaturated fatty acid 5-lipoxygenase (Rattus norvegicus, UniProt P12527); test: Concentration required to inhibit RBL-1 supernatant 5-lipoxygenase
T1 sequence (P12527 whole entry): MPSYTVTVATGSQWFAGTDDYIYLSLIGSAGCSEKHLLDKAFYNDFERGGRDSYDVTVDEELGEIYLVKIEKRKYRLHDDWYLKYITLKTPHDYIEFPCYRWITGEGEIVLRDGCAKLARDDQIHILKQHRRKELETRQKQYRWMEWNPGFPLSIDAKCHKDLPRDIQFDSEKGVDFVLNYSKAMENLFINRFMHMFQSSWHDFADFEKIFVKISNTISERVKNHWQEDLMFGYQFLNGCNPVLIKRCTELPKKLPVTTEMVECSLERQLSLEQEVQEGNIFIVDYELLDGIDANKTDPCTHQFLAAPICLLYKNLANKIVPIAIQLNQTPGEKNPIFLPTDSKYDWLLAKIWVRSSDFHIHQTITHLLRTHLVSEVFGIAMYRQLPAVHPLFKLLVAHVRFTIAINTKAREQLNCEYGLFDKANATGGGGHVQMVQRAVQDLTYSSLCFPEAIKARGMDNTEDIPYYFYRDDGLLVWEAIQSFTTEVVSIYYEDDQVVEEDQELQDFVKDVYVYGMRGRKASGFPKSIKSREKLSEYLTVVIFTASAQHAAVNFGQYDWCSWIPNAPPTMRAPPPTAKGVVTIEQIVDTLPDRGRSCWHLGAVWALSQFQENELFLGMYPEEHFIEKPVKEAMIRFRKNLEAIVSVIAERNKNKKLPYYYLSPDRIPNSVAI

[9] = target: Cysteinyl leukotriene receptor 1 (Homo sapiens, UniProt Q9Y271); test: Inhibitory concentration LTB4 with [3H]LTD4 in LTD4 receptor binding assay
Sequence of Cysteinyl leukotriene receptor 1 (Q9Y271 whole entry, looked up): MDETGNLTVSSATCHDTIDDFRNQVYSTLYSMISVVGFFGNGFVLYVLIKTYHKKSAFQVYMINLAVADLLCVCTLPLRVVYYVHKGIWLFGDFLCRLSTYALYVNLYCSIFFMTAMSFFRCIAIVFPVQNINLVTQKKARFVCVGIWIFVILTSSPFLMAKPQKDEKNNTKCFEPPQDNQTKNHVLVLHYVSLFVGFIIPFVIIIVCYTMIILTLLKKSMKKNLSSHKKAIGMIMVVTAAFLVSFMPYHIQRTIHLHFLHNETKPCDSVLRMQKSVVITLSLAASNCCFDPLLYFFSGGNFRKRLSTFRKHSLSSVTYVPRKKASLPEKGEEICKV

Mus musculus [10] = test: Effect on Arachidonic Acid-Induced Mouse Ear Inflammation expressed as percent inhibition of MPO at 50 ug/ear of topical administration; type: functional
Homo sapiens = species: Homo sapiens; test: Concentration required to block LTB4 induced degranulation in human PMNs; type: functional
Method in brief: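 Washed human PMNs (10^6, isolated by Ficoll-Hypaque, dextran sedimentation, hypotonic lysis) in 1 mL Earls balanced salt solution with 20 mM HEPES, 0.1% ovalbumin. Preincubated 10 min with 5 µg/mL cytochalasin B, then compound or vehicle 5 min at 37 °C, then 100 nM LTB4 for 3 min. Supernatant MPO measured kinetically at 460 nm (o-dianisidine/H2O2, pH 6.0). Four curves of 5–7 concentrations; mean IC50 ± SEM.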

SMILES | ED50 (Mus musculus [1]) [ug ear-1] | inhibition in vivo at 50 mg/kg (Mus musculus [2]) [%] | Ki [4] [nM] | ED50 (Mus musculus [5]) [mg/kg] | other results
COc1ccc(CCCCCCCCOc2ccc(C[S+]([O-])c3cccc(N)c3)nc2/C=C/C(=O)O)cc1 (stereo not drawn) | 350 | 0 | – | – | Inhibition (Mus musculus [3]): 55%
O=C(O)/C=C/c1nc(CSc2c(Cl)cccc2Cl)ccc1OCCc1ccc(F)cc1 | – | – | 1.5 | 14.1 | inhibition in vivo at 25 mg/kg (Mus musculus [6]): 75%
COc1ccc(CCCCOc2ccc(CSc3ccccc3)nc2/C=C/C(=O)O)cc1 | – | 26 | 2.8 | – | Inhibition (Mus musculus [7]): 49%
O=C(O)/C=C/c1nc(CSc2c(Cl)cccc2Cl)ccc1OCCCc1ccccc1 | – | – | 1.4 | – | –
O=C(O)/C=C/c1nc(CSc2c(Cl)cccc2Cl)ccc1OCc1ccc(F)cc1 | – | – | 12 | – | –
O=C(O)/C=C/c1nc(CSc2c(Cl)cccc2Cl)ccc1OCCc1ccc(Cl)cc1 | – | – | 1.3 | – | –
COc1ccc(CCOc2ccc(CSc3c(Cl)cccc3Cl)nc2/C=C/C(=O)O)cc1 | – | – | 1.2 | – | –
COc1ccc(CCCCOc2ccc(CSc3c(Cl)cccc3Cl)nc2/C=C/C(=O)O)cc1 | – | 54 | 1.5 | 57.6 | Inhibition (Mus musculus [7]): 82%
COc1ccc(CCCCCCCCOc2ccc(CSCc3cccc(C(=O)O)c3)nc2/C=C/C(=O)O)cc1 | 390 | 0 | – | – | Inhibition (Mus musculus [3]): 69%
O=C(O)/C=C/c1nc(CSc2c(Cl)cccc2Cl)ccc1OCCc1ccccc1 [TICOLUBANT] | 8 | – | 0.78 | 14.8 | IC50 [8]: 8200 nM; IC50 [9]: 16800 nM; inhibition in vivo at 25 mg/kg (Mus musculus [6]): 70%; Inhibition (Mus musculus [10]): 83%; IC50 (Homo sapiens): 53 nM

From ChEMBL document CHEMBL1129796, “(E)-3-[6-[[(2,6-dichlorophenyl)thio]methyl]-3-(2-phenylethoxy)-2- pyridinyl]-2-propenoic acid: a high-affinity leukotriene B4 receptor antagonist with oral antiinflammatory activity” (J Med Chem, 1996)
